According to ChEMBL document CHEMBL1147426, “Thiazoles and thiopyridines: novel series of high affinity h5HT(7) ligands” (Bioorg Med Chem Lett, 2004):

Legend:
Type in all cases: cell-based
[1] = biological target: 5-hydroxytryptamine receptor 7 (Homo sapiens, UniProt P34969); test: Binding affinity towards human 5-hydroxytryptamine 7 receptor by the displacement of [3H]-5-HT radioligand from the cloned receptor expressed in CHO cells
[2] = biological target: 5-hydroxytryptamine receptor 2A (Homo sapiens, UniProt P28223); test: Binding affinity towards human 5-hydroxytryptamine 2A receptor by the displacement of [3H]ketanserin radioligand from the cloned receptor expressed in CHO cells
How it was run: (§1)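 Affinities are given as the geometric mean of 3–6 independent determinations; some values rest on only 2 determinations.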

[3] = biological target: T1, 5-hydroxytryptamine receptor 1A (Homo sapiens, UniProt P08908); test: Binding affinity towards human 5-hydroxytryptamine 1A receptor by the displacement of [3H]5-HT radioligand from the cloned receptor expressed in HeLa cells; how it was run: as §1
T1 sequence (P08908 whole entry): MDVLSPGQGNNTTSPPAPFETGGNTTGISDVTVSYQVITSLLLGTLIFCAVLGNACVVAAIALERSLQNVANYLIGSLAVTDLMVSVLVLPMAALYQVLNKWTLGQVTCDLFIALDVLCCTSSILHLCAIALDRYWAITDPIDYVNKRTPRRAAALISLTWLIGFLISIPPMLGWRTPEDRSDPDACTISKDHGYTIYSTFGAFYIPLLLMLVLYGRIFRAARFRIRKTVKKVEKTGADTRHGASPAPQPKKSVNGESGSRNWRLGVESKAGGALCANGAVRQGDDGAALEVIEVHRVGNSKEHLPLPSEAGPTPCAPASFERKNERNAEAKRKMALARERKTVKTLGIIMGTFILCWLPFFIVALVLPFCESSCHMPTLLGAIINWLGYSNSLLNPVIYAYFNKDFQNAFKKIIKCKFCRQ

D(2) dopamine receptor = D(2) dopamine receptor (Homo sapiens, UniProt P14416); test: Binding affinity towards human dopamine receptor D2 by the displacement of [3H]spiperone radioligand from the cloned receptor expressed in CHO cells; how it was run: as §1
D(2) dopamine receptor, sequence (P14416 whole entry): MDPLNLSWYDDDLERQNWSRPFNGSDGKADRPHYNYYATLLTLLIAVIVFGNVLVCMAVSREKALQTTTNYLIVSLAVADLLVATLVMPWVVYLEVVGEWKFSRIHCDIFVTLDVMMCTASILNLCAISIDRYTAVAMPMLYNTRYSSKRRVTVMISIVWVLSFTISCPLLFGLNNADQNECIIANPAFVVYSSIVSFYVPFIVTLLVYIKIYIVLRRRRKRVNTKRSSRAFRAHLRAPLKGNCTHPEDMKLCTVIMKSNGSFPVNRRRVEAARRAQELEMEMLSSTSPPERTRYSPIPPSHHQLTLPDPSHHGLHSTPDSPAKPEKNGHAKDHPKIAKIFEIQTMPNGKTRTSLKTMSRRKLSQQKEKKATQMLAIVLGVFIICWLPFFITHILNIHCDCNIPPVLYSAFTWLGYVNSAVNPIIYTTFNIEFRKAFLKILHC

5-hydroxytryptamine receptor 2A, sequence (P28223 whole entry): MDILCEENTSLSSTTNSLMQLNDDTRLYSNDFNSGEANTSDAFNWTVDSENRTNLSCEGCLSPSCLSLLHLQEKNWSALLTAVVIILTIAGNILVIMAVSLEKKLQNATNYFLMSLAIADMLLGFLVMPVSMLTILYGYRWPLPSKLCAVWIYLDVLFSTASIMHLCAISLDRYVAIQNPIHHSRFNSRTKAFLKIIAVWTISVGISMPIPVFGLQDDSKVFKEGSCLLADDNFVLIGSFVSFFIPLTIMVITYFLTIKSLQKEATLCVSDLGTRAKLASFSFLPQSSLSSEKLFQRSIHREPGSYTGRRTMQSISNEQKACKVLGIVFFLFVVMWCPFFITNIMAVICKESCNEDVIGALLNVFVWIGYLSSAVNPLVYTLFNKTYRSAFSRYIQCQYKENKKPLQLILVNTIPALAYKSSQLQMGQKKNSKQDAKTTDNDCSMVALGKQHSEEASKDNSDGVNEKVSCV
5-hydroxytryptamine receptor 7, sequence (P34969 whole entry): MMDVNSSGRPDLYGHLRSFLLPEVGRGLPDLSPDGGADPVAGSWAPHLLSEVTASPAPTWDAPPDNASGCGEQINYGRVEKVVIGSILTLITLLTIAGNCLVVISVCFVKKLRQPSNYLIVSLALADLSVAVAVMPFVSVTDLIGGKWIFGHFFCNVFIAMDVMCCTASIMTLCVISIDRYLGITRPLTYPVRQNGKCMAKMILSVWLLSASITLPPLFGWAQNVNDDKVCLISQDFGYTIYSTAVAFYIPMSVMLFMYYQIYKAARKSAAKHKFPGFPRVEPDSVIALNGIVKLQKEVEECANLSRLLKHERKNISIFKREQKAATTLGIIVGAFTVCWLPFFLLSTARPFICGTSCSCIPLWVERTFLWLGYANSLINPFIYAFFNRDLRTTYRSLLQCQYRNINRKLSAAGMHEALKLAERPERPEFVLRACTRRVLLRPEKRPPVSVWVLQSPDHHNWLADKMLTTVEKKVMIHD

SMILES | Ki [1] | Ki [2] | Ki [3] | Ki (D(2) dopamine receptor)
Cc1sc(SCCN(C)C)nc1-c1ccccc1 | 0.17 µM |  |  | 
CN(C)CCSc1cccc(C2(O)CCCCC2)n1 | 0.0072 µM | 0.48 µM | 0.041 µM | > 1 µM
CN(C)CCSc1ccnc(-c2ccccc2)c1 | 0.1 µM |  | 1.2 µM | 
CN(C)CCSc1n[nH]c(-c2ccccc2)n1 | 1.2 µM |  |  | 
CN(C)CCSc1ncc(-c2ccccc2)s1 | 3.2 µM |  |  | 
CN(C)CCSc1nc(-c2ccncc2)cs1 | 0.027 µM | > 0.2 µM | 0.09 µM | 0.13 µM
CN(C)CCSc1nc(-c2ccccc2)cs1 | 0.012 µM | 0.64 µM | 0.21 µM | > 1 µM
CN(C)CCSc1nccs1 | 6.8 µM |  |  | 

Now from value to compound:

Ki [1] | Ki [2] | Ki [3] | Ki (D(2) dopamine receptor) | SMILES
> 4 µM |  |  |  | CN(C)CCSc1nnc(-c2ccccc2)o1
0.0007 µM | 0.23 µM | 0.0087 µM | 1.3 µM | CN(C)CCSc1cccc(C2CCCCC2)n1
 |  |  | 0.45 µM | CN(C)CCSc1cccc(-c2ccccc2)n1
0.084 µM | 1 µM | 0.83 µM | > 1 µM | CN(C)CCSc1nc2ccccc2s1
0.0041 µM | 0.27 µM | 0.037 µM | 0.87 µM | CN(C)CCSc1cccc(Br)n1
0.022 µM | 1.2 µM | 2.2 µM | > 1 µM | CN(C)CCSc1nc(C(C)(C)C)cs1
